# This excerpt belongs to a sample that is enriched for hits.
# PTEN del growth: growth suppressors of cells with PTEN tumor suppressor deletion | HCT116 PTEN-null viability, CellTiter-Glo, 60 h; stronger effect = lower value | viability, % at 10 µM | 140,000 tested, 1.2% active | AID 827;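 active = viability at or below a set limit, 4 SD under the median of all tested compounds, cut at about 3.7% in these data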;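 also: PTEN knockout HCT116 line with beta catenin targeted HCT116 as companion control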
# Fibroblast inh: blocks proliferation of human lung fibroblasts. LL 47 human lung fibroblast viability, ATP luminescence; stronger effect = lower value. viability, % at 10 µM. 85,000 tested, 1.1% active. AID 719;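 active = viability at or below 50% in the single dose screen; inactive = viability above 50%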;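 also: compound exposure lasted 72 h before the ATP readout; 100% = median luminescence of untreated cell-only wells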
#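 material = human LL 47 lung fibroblast cells | dosing = compounds added from tenfold dosing solution, 0.1% DMSO final | timing = overnight cell rest, 72 h compound treatment at 37 °C | measured by = CellTiter-Glo luminescence measuring cellular ATP | evaluation = % viability versus median cells-only luminescence | control set = cell-only wells, no compound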
# HCT116 bCat-KO: beta-catenin-lacking colon tumor cell growth suppression. HCT116 beta-catenin knockout viability, CellTiter-Glo, 60 h; stronger effect = lower value. viability, % at 10 µM. 140,000 tested, 1.5% active;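 active = viability at or under a set limit, the compound median less 4 SD, cut at about 6% in these data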;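 also: 0% = Hyamine 1622 control at 20 µM and 100% = untreated cell control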
# HUVEC inhibit: blocks proliferation of human endothelial cells; HUVEC proliferation, CellTiter-Glo luminescence, 72 h; stronger effect = lower value; 86,000 tested, 1.1% active; AID 648; viability, % at 10 µM (by protocol);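 active = viability at or below 30%; inactive = viability above 30%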;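 also: 100% = median luminescence of DMSO-only cell control wells on each plate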
# H69AR growth 86K: blocks growth of human H69AR lung tumor cells | H69AR lung tumor viability, ATP luminescence, 72 h; stronger effect = lower value | viability, % at 10 µM | 85,000 tested, 6% active | AID 598;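 active = viability at or below 40%; inactive = viability above 40%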;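 also: multidrug resistant small cell line overexpressing MRP-1 efflux transporter; 100% = mean luminescence of untreated control wells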
# The depositor's hits bear a star; . = no result given.
SMILES,PTEN del growth,Fibroblast inh,HCT116 bCat-KO,HUVEC inhibit,H69AR growth 86K
C=CCOC(=O)C(C#N)c1nc2ccccc2nc1N1CCC(C(=O)OCC)CC1 (stereo not drawn),78,97,86,91,39*
CCOc1ccc(C2Nc3cccc4cccc(c34)N2)cc1OC,63,93,54,77,91
COc1ccc(N2CCN(Cc3cc(=O)oc4cc(C)c(Cl)cc34)CC2)cc1,94,80,90,91,24*
O=C(c1ccco1)N1CCN(S(=O)(=O)c2ccc(Br)s2)CC1,78,94,73,95,95
Cc1cc(NC(=O)c2ccc(C)s2)n(-c2nc3ccccc3[nH]2)n1,37,.,53,.,.
Cc1ccc2[nH]c3c(c2c1)CCCC3=O,92,87,92,27*,89
CC(=O)Nc1c(C)cc(S(C)(=O)=O)cc1C,97,.,95,.,.
COc1ccc(NC(=S)N2CCN(CCN=CC3=C(O)CC(c4ccccc4)CC3=O)CC2)cc1 (stereo not drawn),97,.,98,.,.
CCCS(=O)(=O)C(=C(Nc1ccccc1)Nc1ccccc1)S(=O)(=O)CCC,90,96,94,82,30*
O=C(CCl)N1N=C(c2ccco2)CC1c1cccs1 (stereo not drawn),1.9*,.,3.2*,.,.
CCOC(=O)N1CCC(NC(=O)CNS(=O)(=O)c2ccc(Br)s2)CC1,81,90,86,74,23*
Cc1cc(C(=O)Nc2sc3c(c2C#N)CCC3)no1,54,99,60,68,22*
CN(C)CCC(=O)c1ccc(Cl)cc1,108,91,93,89,19*
COc1ccccc1NC(=O)Nc1c(C)n(C)n(-c2ccccc2)c1=O,93,102,100,94,32*
O=S(=O)(Nc1ccc2c(c1)nc1n2CCN(Cc2ccccc2)C1)c1ccc(F)cc1,90,.,97,70,53
O=C(CSc1cccc[n+]1[O-])c1cc2ccccc2o1,2.7*,93,4.7*,109,54
COc1ccc(/C=C(/C#N)C(=O)Nc2cccc(C)c2C)cc1C(=O)O,106,.,94,.,.
C=CCn1c(=O)c2ccccc2n2c(Sc3nnnn3-c3ccccc3)nnc12,80,.,79,91,51
C=CCOc1ccc(/C(O)=C2\C(=O)C(=O)N(CCN(C)C)C2c2cccs2)cc1 (stereo not drawn),92,99,100,95,83
Cc1ccc(C(=O)CSC2=C(C#N)C(c3ccco3)C3=C(CCCC3=O)N2)cc1 (stereo not drawn),18,60,19,50,19*
Cc1[nH]nc(N=CC2=C(O)CC(C)(C)CC2=O)c1-c1ccc(Cl)cc1,94,92,91,106,31*
COC(=O)c1sc(N2C(=O)c3oc4ccccc4c(=O)c3C2c2cccs2)nc1C (stereo not drawn),47,.,65,.,.
O=c1c2ccccc2nnn1CSc1nnc2sc3ccccc3n12,90,99,99,89,62
O=c1[nH]c2cc3c(cc2cc1CN(CC1CCCO1)S(=O)(=O)c1ccc(Cl)cc1)OCCO3 (stereo not drawn),7,95,15,74,12*
C#CC(=O)N(c1cccc(OC)c1)C(C(=O)NC1CCCC1)c1cccs1 (stereo not drawn),1.0*,.,0.5*,.,.
SMILES,PTEN del growth,Fibroblast inh,HCT116 bCat-KO,HUVEC inhibit,H69AR growth 86K
CC(C)c1nnc(NC(=O)c2c(O)c3cccc4c3n(c2=O)CC4)s1,.,96,.,86,28*
COC(=O)C1CCN(C(=O)COC(=O)Cn2cnnn2)CC1,95,96,90,106,90
O=S(=O)(c1ccccc1)N(CC(O)Cn1c2ccccc2c2ccccc21)c1ccccc1 (stereo not drawn),17,.,16,.,.
O=C(CN1CCN(S(=O)(=O)c2ccc(Br)cc2)CC1)Nc1ccc2c(c1)OCCO2,94,98,95,88,17*
O=C(OCn1ncc(Br)c(Br)c1=O)c1c(F)cccc1F,1.5*,2.0*,1.4*,2.0*,1.0*
CCOc1cc(-c2c(C#N)c(N)nc3c2CCc2ccccc2-3)ccc1O,47,.,50,.,.
Cc1cc(C)c2c(=O)n(CC(=O)NCCCN3CCN(c4ccccc4F)CC3)sc2n1,1.8*,28*,1.7*,69,0.4*
Cc1ccc(C(=O)N/N=C/c2ccc([N+](=O)[O-])s2)cc1,1.3*,49*,1.9*,36,20*
Cc1ccc(-c2cc(C(=O)N/N=C/C=C/c3ccccc3)n[nH]2)s1,51,.,42,.,.
CCOC(=O)c1ccc2c(c1)nc(COc1ccc3ccccc3c1)n2CC,77,99,78,78,24*
COc1ccc(CCNC(=O)Cn2c(=O)cnc3ccccc32)cc1,43,62,35,60,25*
COC(=O)C1(C(=O)OC)NOC2C(=O)N(c3ccccc3)C(=O)C21 (stereo not drawn),99,.,111,.,.
CCc1cccc(OCCCCNCCO)c1,96,105,100,90,94
CC(C)CCNC(=O)c1nnc(Cc2ccc(Cl)cc2)o1,97,101,103,99,94
CN(C)c1ncc(S(=O)(=O)c2ccccc2)c(-c2ccc(Cl)cc2Cl)n1,59,.,62,.,.
O=C(COc1ccc(-c2nnco2)cc1)N1CCN(S(=O)(=O)c2ccc3ccccc3c2)CC1,78,88,79,101,36*
COc1cc(C2Nc3ccc4ncccc4c3C3=C2C(=O)CCC3)cc(OC)c1O (stereo not drawn),27,56,22,59,27*
Cc1sc(NC(=O)Cn2nc(C(F)(F)F)cc2C)c(C(=O)OC(C)C)c1C,96,.,87,.,.
COc1c(N2CCN(C(=S)NCc3ccccc3)C(C)C2)c(F)cc2c(=O)c(C(=O)O)cn(C3CC3)c12 (stereo not drawn),13,98,13,108,2.5*
COCCNC(=O)c1c[nH]n2c(=O)cc(C3CCN(C(=O)OC(C)(C)C)CC3)nc12,93,85,92,96,85
OC(CN1c2ccccc2Sc2ccccc21)Cn1nnc2ccccc21 (stereo not drawn),2.5*,90,7,60,25*
Cc1ccc(C2CC(c3ccccc3OC(F)F)Nc3ncnn32)cc1 (stereo not drawn),94,.,88,.,.
O=C(CSc1nnc(-c2cccs2)n1-c1ccccc1)Nc1ccccc1,49,41*,56,80,64
CC(C)OC(=O)CC(=O)CSc1nc2c(cc1C#N)CCC2,15,93,27,81,24*
Nc1cc(Br)c(N)c(Br)c1,98,97,94,92,23*
Cc1ccnc(NC(=S)NC(=O)/C=C/c2ccco2)c1,24,72,19,64,26*
NC(=O)CSc1nnc(Cc2ccc3c(c2)OCO3)n1C1CCCCC1,101,105,99,104,101
O=C(O)c1ccc(N2C(=O)c3cccc(Oc4ccc(Cl)cc4)c3C2=O)cc1,105,.,98,.,.
Cc1ccc2c(Cl)cc(Cl)c(OCC(=O)NCc3ccco3)c2n1,52,87,58,83,52

# Screening results from PubChem BioAssay.
